For one assay, the system named is HL-60. The experiment in a line: Cytotoxicity against human HL60 cells after 3 days by MTT assay. Type of assay: functional, cell-based. The note with it: HL-60, 72 h. In outline:
(§1)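 Cells were kept in MEM with 10% fetal calf serum and kanamycin; the P-388/VCR line also received 0.5 μg/mL vincristine. Cells were seeded at 20 000 cells/mL and tested at eight concentrations, starting from 25 μg/mL in the well. After 3 days of culture, living cells were counted by MTT staining. Each experiment was run three times.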
A general note: Formazan colour is commonly taken as a measure of viable cells.

Another assay deals with Leishmania donovani. In words: Antileishmanial activity against Leishmania donovani promastigotes after 6 to 7 hrs. Type of assay: functional, organism-based. In a few lines: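 Promastigotes were maintained in 199 medium with 10% fetal calf serum and kanamycin. They were plated at 10 000 cells/mL and exposed to four sample concentrations, starting from 25 μg/mL in the well.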

The test system of assay [1] is P388. In words: Cytotoxicity against vincristine-resistant mouse P388 cells after 3 days by MTT assay. Type of assay: functional, cell-based. The note with it: P388, 72 h. In a few lines:
as §1

Assay [2] deals with P388. In words: Cytotoxicity against mouse P388 cells after 3 days by MTT assay. Type of assay: functional, cell-based. As to conditions: P388, 72 h. In a few lines:
as §1

In assay [3] the test system is P388. The experiment in a line: Cytotoxicity against adriamycin-resistant mouse P388 cells after 3 days by MTT assay. Format: functional, cell-based. As to conditions: P388, 72 h. In outline:
as §1

The results in this text go back to ChEMBL document CHEMBL1151302, “Cytotoxic and leishmanicidal aminoglycosteroids and aminosteroids from Holarrhena curtisii” (J Nat Prod, 1998).

As a reminder, the IC50 is the concentration needed to halve the response being measured.

≈ marks a conversion by molar mass, not a printed value.

As for `CN[C@H]1[C@@H](OC)C[C@H](O[C@H]2CC[C@@]3(C)[C@@H](CC[C@@H]4[C@@H]3CC[C@]3(C)[C@H](C(C)=O)CC[C@]43O)C2)O[C@@H]1C`, the IC50 worked out at 0.01 µg/mL (≈ 0.0203 µM) in the assay with HL-60; 6.25 µg/mL (≈ 12.7 µM) in the assay on Leishmania donovani; 10.1 µg/mL (≈ 20.5 µM) in the assay on P388 [1]; 17 µg/mL (≈ 34.6 µM) in the assay on P388 [2]; 10.4 µg/mL (≈ 21.2 µM) in the assay with P388 [3].

Regarding `CO[C@H]1C[C@H](O[C@H]2CC[C@@]3(C)[C@@H](CC[C@@H]4[C@@H]3CC[C@]3(C)[C@@H](C(C)=O)CC[C@]43O)C2)O[C@H](C)[C@H]1N`, the IC50 worked out at 2.6 µg/mL (≈ 5.44 µM) in the assay on HL-60; 1.56 µg/mL (≈ 3.27 µM) in the assay on Leishmania donovani; 3.5 µg/mL (≈ 7.33 µM) with P388 [1]; 4 µg/mL (≈ 8.37 µM) with P388 [2]; 11.5 µg/mL (≈ 24.1 µM) with P388 [3].

Turning to `CC(=O)[C@H]1C[C@H](O)[C@H]2[C@@H]3CC=C4C[C@H](N)CC[C@]4(C)[C@H]3CC[C@@]21C`, the IC50 in the assay on HL-60 was 1.2 µg/mL (≈ 3.62 µM); in the assay on Leishmania donovani, > 1.56 µg/mL; with P388 [1], 1.4 µg/mL (≈ 4.22 µM); with P388 [2] it was 4.1 µg/mL (≈ 12.4 µM); with P388 [3] it was 3.6 µg/mL (≈ 10.9 µM).

For the molecule `CC(=O)[C@H]1CC[C@]2(O)[C@@H]3CC[C@H]4C[C@H](N)CC[C@]4(C)[C@H]3CC[C@]12C`, the IC50 was 10.1 µg/mL (≈ 30.3 µM) with HL-60; 6.25 µg/mL (≈ 18.7 µM) in the assay on Leishmania donovani; 3.4 µg/mL (≈ 10.2 µM) in the assay on P388 [1]; 3.6 µg/mL (≈ 10.8 µM) in the assay with P388 [2]; 8.6 µg/mL (≈ 25.8 µM) with P388 [3].

`CO[C@H]1C[C@H](O[C@H]2CC[C@@]3(C)[C@@H](CC[C@@H]4[C@@H]3CC[C@]3(C)[C@H](C(C)=O)CC[C@]43O)C2)O[C@H](C)[C@H]1N`: the IC50 was 0.21 µg/mL (≈ 0.44 µM) in the assay with HL-60; 6.25 µg/mL (≈ 13.1 µM) in the assay on Leishmania donovani; 10.2 µg/mL (≈ 21.4 µM) in the assay on P388 [1]; 10.5 µg/mL (≈ 22 µM) with P388 [2]; 13.5 µg/mL (≈ 28.3 µM) in the assay on P388 [3].

Regarding `CN[C@H]1[C@@H](OC)C[C@H](O[C@H]2CC[C@@]3(C)[C@@H](CC[C@@H]4[C@@H]3CC[C@]3(C)[C@@H](C(C)=O)CC[C@]43O)C2)O[C@@H]1C` [HOLACURTINE], the concentration for half-maximal inhibition (IC50) came to 0.86 µg/mL (≈ 1.75 µM) with HL-60; 1.56 µg/mL (≈ 3.17 µM) with Leishmania donovani; 2.8 µg/mL (≈ 5.69 µM) in the assay with P388 [1]; 4.2 µg/mL (≈ 8.54 µM) in the assay with P388 [2]; 3.4 µg/mL (≈ 6.91 µM) with P388 [3].

In the case of `CO[C@H]1C[C@H](O[C@H]2CC[C@@]3(C)C(=CC[C@@H]4[C@@H]3CC[C@]3(C)[C@@H](C(C)=O)C[C@H](O)[C@]43O)C2)O[C@H](C)[C@H]1N` [HOLACURTINOL], the IC50 in the assay on HL-60 came out at 2.6 µg/mL (≈ 5.29 µM); in the assay with Leishmania donovani, 6.25 µg/mL (≈ 12.7 µM); in the assay with P388 [1], 10 µg/mL (≈ 20.3 µM); with P388 [2] it was 16 µg/mL (≈ 32.5 µM); with P388 [3], 10.4 µg/mL (≈ 21.2 µM).

Turning to `CC(=O)[C@H]1CC[C@H]2[C@@H]3CC=C4C[C@H](N)CC[C@]4(C)[C@H]3CC[C@]12C` [HOLAMINE], the IC50 with HL-60 worked out at 0.2 µg/mL (≈ 0.634 µM); with Leishmania donovani, 0.39 µg/mL (≈ 1.24 µM); in the assay with P388 [1] it was 0.83 µg/mL (≈ 2.63 µM); with P388 [2], 0.91 µg/mL (≈ 2.88 µM); in the assay with P388 [3] it was 0.85 µg/mL (≈ 2.69 µM).
